# What was measured:
# Rattus norvegicus [1] = organism: Rattus norvegicus; experiment: Radioactivity distribution in kidney of tumor-bearing fischer rat after injection of anti-[18F]FMACBC after 120 min; format: ADME, organism-based; details: in vivo, 2 h
# Summary of the method: (§1)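 Male Fischer 344 rats carrying intracranial rat 9L gliosarcoma, made by stereotaxic injection of 4 × 10^4 cells 17–19 days before. Awake restrained rats received ~35 μCi of 18F tracer in 0.3 mL sterile water IV by tail vein and were killed at 5, 60 or 120 min, n = 3–5. Tissues were weighed, gamma-counted, decay-corrected and expressed as % injected dose per gram.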
# Rattus norvegicus [2] = organism: Rattus norvegicus; experiment: Radioactivity distribution in muscle of normal fischer rat after injection of syn-[18F]-FMACBC after 30 min.; format: ADME, organism-based, Muscle tissue; details: in vivo, 0.5 h
# Summary of the method: (§2)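 Normal male Fischer 344 rats (200–250 g) were anesthetised with ketamine:xylazine i.m. and given about 85 μCi tracer in 0.3 mL sterile water via a tail vein catheter. Groups of four were killed at 5, 30, 60 and 120 min. Selected tissues were weighed and gamma counted with dose standards, decay-corrected, and expressed as mean %ID/g.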
# Rattus norvegicus [3] = organism: Rattus norvegicus; experiment: Radioactivity distribution in brain of normal fischer rat after injection of anti-[18F]FMACBC after 60 min.; format: ADME, organism-based; details: in vivo, 1 h
# Summary of the method: (§3)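 Male Fischer 344 rats (200–250 g), normal, fed ad libitum, given ~85 μCi of 18F tracer in 0.3 mL sterile water IV through a tail vein catheter. Anesthesia was ketamine:xylazine IM. Groups of four were killed at 5, 30, 60 and 120 min. Tissues were weighed and gamma-counted against dose standards, decay-corrected, and expressed as mean % injected dose per gram.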
# Rattus norvegicus [4] = organism: Rattus norvegicus; experiment: Radioactivity distribution in spleen of normal fischer rat after injection of anti-[18F]FMACBC after 120 min.; format: ADME, organism-based; details: in vivo, 2 h; summary of the method: as §2
# Rattus norvegicus [5] = organism: Rattus norvegicus; experiment: Radioactivity distribution in spleen of normal fischer rat after injection of anti-[18F]FMACBC after 30 min.; format: ADME, organism-based; details: in vivo, 0.5 h; summary of the method: as §2
# Rattus norvegicus [6] = organism: Rattus norvegicus; experiment: Radioactivity distribution in spleen of normal fischer rat after injection of anti-[18F]FMACBC after 5 min.; format: ADME, organism-based; details: in vivo; summary of the method: as §2
# Rattus norvegicus [7] = organism: Rattus norvegicus; experiment: Radioactivity distribution in spleen of normal fischer rat after injection of anti-[18F]FMACBC after 60 min.; format: ADME, organism-based; details: in vivo, 1 h; summary of the method: as §2
# Rattus norvegicus [8] = organism: Rattus norvegicus; experiment: Radioactivity distribution in pancreas of tumor-bearing fischer rat after injection of anti-[18F]FMACBC after 5 min; format: ADME, organism-based; details: in vivo
# Summary of the method: (§4)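 Male Fischer 344 rats with intracranial 9L gliosarcoma (4 × 10^4 cells stereotaxically implanted; used 17–19 days after implantation). About 35 μCi tracer in 0.3 mL sterile water was given by tail vein to awake, restrained rats. Rats were killed at 5, 60 or 120 min. Tissues, tumor and contralateral brain were weighed and gamma counted, decay-corrected, and expressed as %ID/g; n = 3–5 per time point.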
# Rattus norvegicus [9] = organism: Rattus norvegicus; experiment: Radioactivity distribution in lungs of normal fischer rat after injection of syn-[18F]-FMACBC after 30 min.; format: ADME, organism-based, Lung; details: in vivo, 0.5 h; summary of the method: as §2
# Rattus norvegicus [10] = organism: Rattus norvegicus; experiment: Radioactivity distribution in testis of tumor-bearing fischer rat after injection of syn-[18F]-FMACBC after 5 min; format: ADME, organism-based; details: in vivo; summary of the method: as §4
# Rattus norvegicus [11] = organism: Rattus norvegicus; experiment: Radioactivity distribution in bone of tumor-bearing fischer rat after injection of syn-[18F]-FMACBC after 60 min; format: ADME, organism-based, Bone element; details: in vivo, 1 h; summary of the method: as §1
# Rattus norvegicus [12] = organism: Rattus norvegicus; experiment: Radioactivity distribution in heart of normal fischer rat after injection of syn-[18F]-FMACBC after 120 min.; format: ADME, organism-based; details: in vivo, 2 h; summary of the method: as §3
# Rattus norvegicus [13] = organism: Rattus norvegicus; experiment: Radioactivity distribution in blood of normal fischer rat after injection of syn-[18F]-FMACBC after 5 min.; format: ADME, organism-based; details: in vivo; summary of the method: as §3
# Rattus norvegicus [14] = organism: Rattus norvegicus; experiment: Radioactivity distribution in bone of normal fischer rat after injection of anti-[18F]FMACBC after 30 min.; format: ADME, organism-based, Bone element; details: in vivo, 0.5 h; summary of the method: as §3
# Rattus norvegicus [15] = organism: Rattus norvegicus; experiment: Radioactivity distribution in bone of normal fischer rat after injection of anti-[18F]FMACBC after 5 min.; format: ADME, organism-based, Bone element; details: in vivo; summary of the method: as §3
# Rattus norvegicus [16] = organism: Rattus norvegicus; experiment: Radioactivity distribution in bone of normal fischer rat after injection of syn-[18F]-FMACBC after 30 min.; format: ADME, organism-based, Bone element; details: in vivo, 0.5 h; summary of the method: as §3
# Rattus norvegicus [17] = organism: Rattus norvegicus; experiment: Radioactivity distribution in heart of tumor-bearing fischer rat after injection of anti-[18F]FMACBC after 5 min; format: ADME, organism-based; details: in vivo; summary of the method: as §1
# Rattus norvegicus [18] = organism: Rattus norvegicus; experiment: Radioactivity distribution in liver of tumor-bearing fischer rat after injection of syn-[18F]-FMACBC after 5 min; format: ADME, organism-based; details: in vivo; summary of the method: as §4
smiles,measurement,setting,value
N[C@]1(C(=O)O)C[C@@H](CF)C1,ID/g,Rattus norvegicus [1],0.79%
same,ID/g,Rattus norvegicus [2],0.58%
same,ID/g,Rattus norvegicus [3],0.25%
same,ID/g,Rattus norvegicus [4],0.47%
same,ID/g,Rattus norvegicus [5],0.63%
same,ID/g,Rattus norvegicus [6],1.03%
same,ID/g,Rattus norvegicus [7],0.48%
same,ID/g,Rattus norvegicus [8],3.26%
same,ID/g,Rattus norvegicus [9],0.46%
same,ID/g,Rattus norvegicus [10],0.19%
same,ID/g,Rattus norvegicus [11],0.12%
same,ID/g,Rattus norvegicus [12],0.6%
same,ID/g,Rattus norvegicus [13],0.53%
same,ID/g,Rattus norvegicus [14],0.31%
same,ID/g,Rattus norvegicus [15],0.52%
same,ID/g,Rattus norvegicus [16],0.32%
same,ID/g,Rattus norvegicus [17],0.58%
same,ID/g,Rattus norvegicus [18],0.64%

# Source: ChEMBL document CHEMBL1136049, “Synthesis of syn- and anti-1-amino-3-[18F]fluoromethyl-cyclobutane-1-carboxylic acid (FMACBC), potential PET ligands for tumor detection” (J Med Chem, 2002)
